Test results reported in ChEMBL document CHEMBL1132578, “New peptidic cysteine protease inhibitors derived from the electrophilic alpha-amino acid aziridine-2,3-dicarboxylic acid” (J Med Chem, 1999).
pKi: −log10 of the molar value. Blank lines part the entries; values can stand above or below the compound they belong to.

Key:
[1] = target: Cathepsin B (Bos taurus) (UniProt P07688); assay: Evaluated for second-order rate constants for the inactivation of mammalian lysosomal cathepsin B.
[2] = target: Procathepsin L (Homo sapiens) (UniProt P07711); assay: Evaluated for second-order rate constants for the inactivation of mammalian lysosomal cathepsin L.
Chain of Procathepsin L (Homo sapiens) (P07711 114-333 limits assumed): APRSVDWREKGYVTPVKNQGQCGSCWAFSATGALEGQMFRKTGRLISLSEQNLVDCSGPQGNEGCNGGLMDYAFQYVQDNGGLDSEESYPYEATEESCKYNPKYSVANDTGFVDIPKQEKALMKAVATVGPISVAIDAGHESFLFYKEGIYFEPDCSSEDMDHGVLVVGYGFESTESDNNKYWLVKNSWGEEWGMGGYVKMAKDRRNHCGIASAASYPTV

[3] = target: T1, Papain (Carica papaya) (UniProt P00784); assay: Second-order rate constants for the inactivation of papain (vacuolar plant enzyme)
T1 sequence (whole entry): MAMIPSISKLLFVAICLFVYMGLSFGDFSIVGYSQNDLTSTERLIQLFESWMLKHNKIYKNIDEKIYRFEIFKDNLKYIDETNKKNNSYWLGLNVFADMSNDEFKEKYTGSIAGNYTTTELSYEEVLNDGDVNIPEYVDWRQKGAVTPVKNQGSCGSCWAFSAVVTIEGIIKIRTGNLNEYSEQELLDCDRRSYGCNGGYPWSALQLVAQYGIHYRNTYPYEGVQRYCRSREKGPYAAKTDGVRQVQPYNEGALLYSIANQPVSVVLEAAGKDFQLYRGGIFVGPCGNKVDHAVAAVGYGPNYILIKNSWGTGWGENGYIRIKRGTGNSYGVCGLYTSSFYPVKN
In short: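 Papain with L-BAPA (405 nm) in 50 mM phosphate pH 6.5, 5 mM EDTA, 5 mM cysteine, or with Z-Phe-Arg-AMC in phosphate pH 6.5 with DTT, EDTA, Brij 35; 25 °C. kobs at 3–7 inhibitor concentrations, continuous or dilution assay; k2nd = ki/Ki, or from linear kobs vs [I] when unsaturated; substrate-corrected (Km 2.5 mM L-BAPA, 0.09 mM Z-Phe-Arg-AMC).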

[4] = target: T2, Pro-cathepsin H (Homo sapiens, UniProt P09668); assay: Inhibition constant for the non time dependent inhibition of Cathepsin H; no inhibition
T2 sequence (P09668 whole entry): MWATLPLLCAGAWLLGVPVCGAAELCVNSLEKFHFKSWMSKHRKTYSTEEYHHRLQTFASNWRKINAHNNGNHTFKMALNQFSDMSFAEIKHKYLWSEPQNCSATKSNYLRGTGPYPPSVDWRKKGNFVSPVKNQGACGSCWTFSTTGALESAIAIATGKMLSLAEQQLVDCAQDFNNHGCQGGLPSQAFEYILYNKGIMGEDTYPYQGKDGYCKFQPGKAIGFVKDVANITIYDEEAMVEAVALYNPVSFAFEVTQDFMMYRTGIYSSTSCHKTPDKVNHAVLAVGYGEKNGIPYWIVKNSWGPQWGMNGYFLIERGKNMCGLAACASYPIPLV

[5] = target: calpain I; assay: Inhibition constant for the non time dependent inhibition of calpain I
[6] = target: T1, Papain (Carica papaya); assay: Percent inhibition of papain by the compound at pH 6.0; conditions: concentration not given here
In short: (§1)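 Papain (0.5 mg/mL) with 1.49 mM L-BAPA, with or without 17 µM inhibitor for 30 min, at pH 5.2–8.0 (citrate pH 4–6, phosphate pH 6–8), 25 °C; nitroanilide release read at 405 nm. Activities are means of five assays; percent inhibition compares inhibited and uninhibited activity.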

[7] = target: T1, Papain (Carica papaya); assay: pH dependency of inhibition of papain without the compound at pH 5.2 mean values from five assays.; in short: as §1
[8] = target: T1, Papain (Carica papaya); assay: pH dependency of inhibition of papain without the compound at pH 7.0 mean values from five assays.; in short: as §1
[9] = target: T1, Papain (Carica papaya); assay: Percent inhibition of papain by the compound at pH 6.5; conditions: concentration not given here; in short: as §1
[10] = target: T1, Papain (Carica papaya); assay: pH dependency of inhibition of papain with the compound at pH 7.0 [I] = 17 uM, incubation time = 30 minutes, [S] = 1.49 mM L-BAPA, [E] = 0.5 mg m/L; in short: as §1
[11] = target: T1, Papain (Carica papaya); assay: pH dependency of inhibition of papain with the compound at pH 5.2 [I] = 17 uM, incubation time = 30 minutes, [S] = 1.49 mM L-BAPA, [E] = 0.5 mg m/L; in short: as §1
[12] = target: T1, Papain (Carica papaya)
[13] = target: T1, Papain (Carica papaya); assay: pH dependency of inhibition of papain with the compound at pH 6.0 [I] = 17 uM, incubation time = 30 minutes, [S] = 1.49 mM L-BAPA, [E] = 0.5 mg m/L; in short: as §1
[14] = target: T1, Papain (Carica papaya); remark: listed apart in the source
[15] = target: T1, Papain (Carica papaya); assay: pH dependency of inhibition of papain without the compound at pH 8.0 mean values from five assays.; in short: as §1
[16] = target: T1, Papain (Carica papaya); assay: pH dependency of inhibition of papain without the compound at pH 6.5 mean values from five assays.; in short: as §1
[17] = target: T1, Papain (Carica papaya); remark: listed apart in the source
[18] = target: Cathepsin B (Bos taurus) (UniProt P07688)
[19] = target: T1, Papain (Carica papaya); assay: pH dependency of inhibition of papain with the compound at pH 6.5 [I] = 17 uM, incubation time = 30 minutes, [S] = 1.49 mM L-BAPA, [E] = 0.5 mg m/L; in short: as §1
[20] = target: T1, Papain (Carica papaya); assay: Percent inhibition of papain by the compound at pH 7.0; conditions: concentration not given here; in short: as §1
[21] = target: T1, Papain (Carica papaya); assay: Percent inhibition of papain by the compound at pH 5.2; conditions: concentration not given here; in short: as §1
[22] = target: T1, Papain (Carica papaya); assay: pH dependency of inhibition of papain without the compound at pH 6.0 mean values from five assays.; in short: as §1
[23] = target: T1, Papain (Carica papaya); assay: pH dependency of inhibition of papain with the compound at pH 8.0 [I] = 17 uM, incubation time = 30 minutes, [S] = 1.49 mM L-BAPA, [E] = 0.5 mg m/L; in short: as §1
[24] = target: T1, Papain (Carica papaya); assay: Percent inhibition of papain by the compound at pH 8.0; conditions: concentration not given here; in short: as §1
[25] = target: T2, Pro-cathepsin H; assay: Compound was evaluated for inhibition constant for the non-time dependent inhibition of Cathepsin H.
[26] = target: T3, Calpain-1 catalytic subunit (Homo sapiens, UniProt P07384); assay: Compound was evaluated for inhibition constant for the non-time dependent inhibition of Calpain 1; no inhibition; parameters: species or system Sus scrofa
T3 sequence (P07384 whole entry): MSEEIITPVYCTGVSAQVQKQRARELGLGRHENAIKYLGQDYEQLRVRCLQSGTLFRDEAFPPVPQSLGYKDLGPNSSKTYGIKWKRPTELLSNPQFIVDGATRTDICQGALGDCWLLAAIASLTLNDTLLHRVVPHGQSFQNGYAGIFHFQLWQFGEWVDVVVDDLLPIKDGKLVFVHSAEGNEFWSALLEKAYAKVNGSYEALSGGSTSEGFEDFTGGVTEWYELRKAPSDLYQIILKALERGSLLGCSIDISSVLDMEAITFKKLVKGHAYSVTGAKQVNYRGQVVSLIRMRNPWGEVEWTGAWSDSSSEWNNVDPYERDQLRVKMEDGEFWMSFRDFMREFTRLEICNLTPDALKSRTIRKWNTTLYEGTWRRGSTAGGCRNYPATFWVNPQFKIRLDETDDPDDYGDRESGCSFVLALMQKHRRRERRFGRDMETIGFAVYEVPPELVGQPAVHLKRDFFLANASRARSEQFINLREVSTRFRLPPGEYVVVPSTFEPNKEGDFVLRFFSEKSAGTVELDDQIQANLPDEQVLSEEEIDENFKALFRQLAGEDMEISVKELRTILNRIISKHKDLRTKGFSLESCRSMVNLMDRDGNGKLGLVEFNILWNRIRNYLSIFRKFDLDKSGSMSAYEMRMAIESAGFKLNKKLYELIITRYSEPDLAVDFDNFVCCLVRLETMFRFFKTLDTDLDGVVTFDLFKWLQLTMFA

[27] = target: Procathepsin L (Homo sapiens) (UniProt P07711); conditions: Paramecium tetraurelia
[28] = target: T1, Papain (Carica papaya); remark: listed apart in the source

ki/Ki [1]: 1.12 M⁻¹ s⁻¹ | ki/Ki [2]: 5.08 M⁻¹ s⁻¹ | ki/Ki [3]: 1.22 M⁻¹ s⁻¹ | Ki [4]: Not Active | pKi [5]: 3.80
SMILES: CCOC(=O)[C@@H]1[C@@H](C(=O)OCC)N1C(=O)[C@H](C)NC(=O)OCc1ccccc1

inhibition [6]: 81.1% | Activity [7]: 6.54 mU/mL | Activity [8]: 7.33 mU/mL | inhibition [9]: 86.7% | Activity [10]: 0.75 mU/mL | Activity [11]: 1.86 mU/mL | ki/Ki [12]: 6.83 M⁻¹ s⁻¹ | Activity [13]: 1.38 mU/mL | ki/Ki [14]: 6.8 M⁻¹ s⁻¹ | Activity [15]: 7.31 mU/mL | Activity [16]: 7.38 mU/mL | ki/Ki [17]: 1.2 M⁻¹ s⁻¹ | ki/Ki [18]: 2.08 M⁻¹ s⁻¹ | Activity [19]: 0.98 mU/mL | inhibition [20]: 89.8% | inhibition [21]: 71.6% | Activity [22]: 7.33 mU/mL | Activity [23]: 0.75 mU/mL | inhibition [24]: 89.7% | pKi [25]: 3.68 | Ki [26]: Not Active | ki/Ki [27]: 1.08 M⁻¹ s⁻¹ | ki/Ki [28]: 7.07 M⁻¹ s⁻¹
SMILES: CCOC(=O)[C@@H]1[C@@H](C(=O)OCC)N1C(=O)[C@H](Cc1ccccc1)NC(=O)OC(C)(C)C
